Measured values published in ChEMBL document CHEMBL5058577, “EUbOPEN Chemogenomics Library 2 (Multiplex)” (2022).

Tested on: U2OS
Assay: Multiplex assay against U2OS
Type: toxicity, cell-based
Details: human
In short: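 Compound was added to live cells that had been stained at seeding with Hoechst33342, BioTracker Green Microtubule Cytoskeleton Dye, MitoTracker Red and Annexin V Alexa Fluor 680, and imaging followed on a CQ1 microscope at 37°C and 5% CO2. CellPathfinder machine-learning gating divided cells into Hoechst high-intensity objects or normal cells, normal cells into healthy, pyknosed or fragmented nuclei, and pyknosed cells into mitotic or apoptotic. Tubulin, mitochondrial-mass and membrane-permeability phenotypes are per cents of healthy-nucleus cells.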

[1] = 12 h, 1 µM, compound concentration 1 uM, replicate 1
[2] = 12 h, 1 µM, compound concentration 1 uM, replicate 2
[3] = 12 h, 10 µM, compound concentration 10 uM, replicate 1
[4] = 12 h, 10 µM, compound concentration 10 uM, replicate 2
[5] = 24 h, 1 µM, compound concentration 1 uM, replicate 1
[6] = 24 h, 1 µM, compound concentration 1 uM, replicate 2
[7] = 24 h, 10 µM, compound concentration 10 uM, replicate 1
[8] = 24 h, 10 µM, compound concentration 10 uM, replicate 2
[9] = 48 h, 1 µM, compound concentration 1 uM, replicate 1
[10] = 48 h, 1 µM, compound concentration 1 uM, replicate 2
[11] = 48 h, 10 µM, compound concentration 10 uM, replicate 1
[12] = 48 h, 10 µM, compound concentration 10 uM, replicate 2

CN(C)CCCc1cc(C(=O)Nc2ccc(-c3ccncc3)cc2)ccc1O.Cl.Cl
Population Apoptotic (%) [1]: 89% | Population Fragmented Nuclei (%) [1]: 29% | Population Healthy Nuclei (%) [1]: 60% | Population Hoechst High Intensity Objects (%) [1]: 2% | Population Membrane Permeable-Phenotype (%) [1]: 6% | Population Mitochondria Different-Phenotype (%) [1]: 0% | Population Mitotic Cells (%) [1]: 10% | Population Normal (%) [1]: 97% | Population Pyknosed Nuclei (%) [1]: 9% | Population Tubulin-Different-Phenotype (%) [1]: 3% | Total Cell Count [1]: 199 | Population Apoptotic (%) [2]: 100% | Population Fragmented Nuclei (%) [2]: 10% | Population Healthy Nuclei (%) [2]: 75% | Population Hoechst High Intensity Objects (%) [2]: 0% | Population Membrane Permeable-Phenotype (%) [2]: 2% | Population Mitochondria Different-Phenotype (%) [2]: 1% | Population Mitotic Cells (%) [2]: 0% | Population Normal (%) [2]: 99% | Population Pyknosed Nuclei (%) [2]: 13% | Population Tubulin-Different-Phenotype (%) [2]: 0% | Total Cell Count [2]: 124 | Population Apoptotic (%) [3]: 77% | Population Fragmented Nuclei (%) [3]: 28% | Population Healthy Nuclei (%) [3]: 62% | Population Hoechst High Intensity Objects (%) [3]: 4% | Population Membrane Permeable-Phenotype (%) [3]: 7% | Population Mitochondria Different-Phenotype (%) [3]: 1% | Population Mitotic Cells (%) [3]: 22% | Population Normal (%) [3]: 95% | Population Pyknosed Nuclei (%) [3]: 9% | Population Tubulin-Different-Phenotype (%) [3]: 2% | Total Cell Count [3]: 237 | Population Apoptotic (%) [4]: 42% | Population Fragmented Nuclei (%) [4]: 24% | Population Healthy Nuclei (%) [4]: 63% | Population Hoechst High Intensity Objects (%) [4]: 1% | Population Membrane Permeable-Phenotype (%) [4]: 4% | Population Mitochondria Different-Phenotype (%) [4]: 8% | Population Mitotic Cells (%) [4]: 57% | Population Normal (%) [4]: 98% | Population Pyknosed Nuclei (%) [4]: 12% | Total Cell Count [4]: 113 | Population Apoptotic (%) [5]: 100% | Population Fragmented Nuclei (%) [5]: 28% | Population Healthy Nuclei (%) [5]: 65% | Population Hoechst High Intensity Objects (%) [5]: 2% | Population Membrane Permeable-Phenotype (%) [5]: 5% | Population Mitochondria Different-Phenotype (%) [5]: 2% | Population Mitotic Cells (%) [5]: 0% | Population Normal (%) [5]: 97% | Population Pyknosed Nuclei (%) [5]: 6% | Population Tubulin-Different-Phenotype (%) [5]: 3% | Total Cell Count [5]: 247 | Population Apoptotic (%) [6]: 94% | Population Fragmented Nuclei (%) [6]: 11% | Population Healthy Nuclei (%) [6]: 77% | Population Hoechst High Intensity Objects (%) [6]: 4% | Population Membrane Permeable-Phenotype (%) [6]: 7% | Population Mitochondria Different-Phenotype (%) [6]: 5% | Population Mitotic Cells (%) [6]: 5% | Population Normal (%) [6]: 95% | Population Pyknosed Nuclei (%) [6]: 11% | Population Tubulin-Different-Phenotype (%) [6]: 5% | Total Cell Count [6]: 178 | Population Apoptotic (%) [7]: 72% | Population Fragmented Nuclei (%) [7]: 28% | Population Healthy Nuclei (%) [7]: 58% | Population Hoechst High Intensity Objects (%) [7]: 4% | Population Membrane Permeable-Phenotype (%) [7]: 6% | Population Mitochondria Different-Phenotype (%) [7]: 3% | Population Mitotic Cells (%) [7]: 27% | Population Normal (%) [7]: 95% | Population Pyknosed Nuclei (%) [7]: 13% | Population Tubulin-Different-Phenotype (%) [7]: 1% | Total Cell Count [7]: 257 | Population Apoptotic (%) [8]: 66% | Population Fragmented Nuclei (%) [8]: 21% | Population Healthy Nuclei (%) [8]: 63% | Population Hoechst High Intensity Objects (%) [8]: 0% | Population Membrane Permeable-Phenotype (%) [8]: 4% | Population Mitochondria Different-Phenotype (%) [8]: 8% | Population Mitotic Cells (%) [8]: 33% | Population Normal (%) [8]: 100% | Population Pyknosed Nuclei (%) [8]: 15% | Population Tubulin-Different-Phenotype (%) [8]: 2% | Total Cell Count [8]: 118 | Population Apoptotic (%) [9]: 88% | Population Fragmented Nuclei (%) [9]: 25% | Population Healthy Nuclei (%) [9]: 69% | Population Hoechst High Intensity Objects (%) [9]: 3% | Population Membrane Permeable-Phenotype (%) [9]: 5% | Population Mitochondria Different-Phenotype (%) [9]: 3% | Population Mitotic Cells (%) [9]: 11% | Population Normal (%) [9]: 96% | Population Pyknosed Nuclei (%) [9]: 5% | Population Tubulin-Different-Phenotype (%) [9]: 3% | Total Cell Count [9]: 338 | Population Apoptotic (%) [10]: 93% | Population Fragmented Nuclei (%) [10]: 15% | Population Healthy Nuclei (%) [10]: 71% | Population Membrane Permeable-Phenotype (%) [10]: 7% | Population Mitotic Cells (%) [10]: 6% | Population Pyknosed Nuclei (%) [10]: 13% | Population Tubulin-Different-Phenotype (%) [10]: 4% | Total Cell Count [10]: 259 | Population Apoptotic (%) [11]: 74% | Population Fragmented Nuclei (%) [11]: 25% | Population Healthy Nuclei (%) [11]: 61% | Population Hoechst High Intensity Objects (%) [11]: 5% | Population Membrane Permeable-Phenotype (%) [11]: 5% | Population Mitochondria Different-Phenotype (%) [11]: 3% | Population Mitotic Cells (%) [11]: 25% | Population Normal (%) [11]: 94% | Population Pyknosed Nuclei (%) [11]: 12% | Population Tubulin-Different-Phenotype (%) [11]: 5% | Total Cell Count [11]: 352 | Population Apoptotic (%) [12]: 68% | Population Fragmented Nuclei (%) [12]: 20% | Population Healthy Nuclei (%) [12]: 63% | Population Hoechst High Intensity Objects (%) [12]: 4% | Population Membrane Permeable-Phenotype (%) [12]: 13% | Population Mitochondria Different-Phenotype (%) [12]: 8% | Population Mitotic Cells (%) [12]: 32% | Population Normal (%) [12]: 95% | Population Pyknosed Nuclei (%) [12]: 16% | Population Tubulin-Different-Phenotype (%) [12]: 9% | Total Cell Count [12]: 160
